Reference: paper PMC5191920 (Biochimica et biophysica acta, 2016)
“Also recorded” adds a separate entry of the source. Each block holds one substance with its values, some of them ahead of it. Ends that are not written are not given here.

Tests used:
[1] = DMPC vesicle clearance; type: physicochemical; settings: peptide 100 ng/ml, DMPC 1 mg/ml, PBS, 24 °C, 60 min, absorbance 432 nm
Method in brief: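 Multilamellar DMPC vesicles (1 mg/ml) made by resuspending dried lipid in PBS and vortexing for 5 min. Peptide added to 100 ng/ml final. Absorbance at 432 nm read every 5 s for 60 min at 24 °C with fast shaking to prevent settling. Turbidity compared with a PBS-only control.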

[2] = biological target: human ABCA1 (Homo sapiens, UniProt O95477); assay: Cholesterol efflux, ABCA1 transfected BHK cells; type: cell-based; settings: ABCA1 expressing BHK cells, 18 h
Method in brief: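 BHK cells stably expressing human ABCA1 labelled 18 h with [3H]cholesterol in DMEM plus 10% fetal calf serum. Cells were washed, then switched to serum-free DMEM with 0.1 mg/ml fatty acid-free BSA. Peptide over a concentration range, or PBS, added for 18 h. Media filtered, cells lysed in 0.1% SDS/0.1 N NaOH, both counted by liquid scintillation. Efflux = media counts/(media + cell counts) × 100.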

[3] = DMP cross-linking, SDS-PAGE; type: physicochemical; settings: PBS, DMP:peptide 30:1, 2 h room temperature
Method in brief: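 Homo-bifunctional amine-reactive crosslinker dimethylpimelimidate reacted with peptide at 30:1 molar ratio (crosslinker:peptide) in PBS for 2 h at room temperature. Quenched with 1 M Tris. Products resolved by SDS-PAGE under reducing conditions and stained with Coomassie blue to visualise oligomeric species.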

[4] = tested on: isolated human LDL; assay: Isothermal titration calorimetry, binding to LDL; settings: for binding to LDL by ITC: isolated human LDL injected into peptide, PBS pH 7.4
Method in brief: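 Human LDL and HDL isolated by ultracentrifugation. Lipoprotein titrated into a cell holding peptide or buffer alone: one initial injection, then 35 injections spaced 180 s apart. Heat monitored throughout and thermograms integrated to isotherms.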

[5] = Circular dichroism spectroscopy; type: physicochemical; settings: 37 °C; for helicity, with TFE: 20% trifluoroethanol
Method in brief: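 Peptides at 0.2 mg/mL (final) in 10 mM phosphate buffer, with or without 20% trifluoroethanol, held at 37 °C. Far-UV spectra recorded from 190 to 240 nm on a spectropolarimeter. Ellipticity in mdeg converted to mean residue ellipticity (deg cm² dmol⁻¹).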

[6] = tested on: isolated human HDL; assay: Isothermal titration calorimetry, binding to HDL; settings: isolated human HDL injected into peptide, PBS pH 7.4
Method in brief: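 Human HDL isolated by ultracentrifugation. Lipoprotein titrated into cell holding peptide or buffer alone: one small initial injection, then 35 injections, 180 s apart, with heat monitored continuously. Thermograms integrated to binding isotherms.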

[7] = tested on: BHK cells; assay: Visual cytotoxicity during cholesterol efflux experiments; type: cell-based; settings: during the cholesterol efflux experiments
[8] = tested on: lipoproteins in human plasma; assay: Exchangeability of LDL-bound peptide among lipoproteins; settings: FITC labeled B38 on isolated LDL, then human plasma 1 h at 37 °C, FPLC
Method in brief: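 FITC-labelled peptide co-incubated with isolated human LDL for 1 h at 37 °C. LDL repurified by FPLC to remove unbound peptide, and LDL fractions pooled and concentrated. Peptide-loaded LDL then incubated with PBS or human plasma for 1 h at 37 °C. Transfer of fluorescent peptide to other lipoprotein classes measured.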

[9] = tested on: human red blood cells; assay: Red blood cell lysis assay; type: cell-based; settings: human RBCs, 0 – 100 µM, 2 h room temperature, 1% Triton X-100 = 100% lysis
Method in brief: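 Human erythrocytes washed 5 times in PBS with 5% glucose, pH 7.4. Incubated with peptide at 0–100 µM for 2 h at room temperature, then pelleted at 1000×g for 5 min. Supernatant absorbance read at 450 nm. 1% Triton X-100 served as the 100% lysis reference.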

[10] = tested on: apoB containing lipoproteins in human plasma; type: binding; settings: FPLC separation, VLDL plus LDL
Method in brief: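 FITC-labelled peptide incubated with human plasma for 1 h at 37 °C. Separated on two Superose 6 columns in series in Tris buffer (10 mM Tris, 150 mM NaCl, 0.5 mM EDTA, 0.01% azide) at 0.5 mL/min, collecting 0.5 mL fractions. Enzymatic phospholipid assay located VLDL, LDL and HDL. Fluorescence read at ex 485 / em 535 nm. Each peak expressed as percent of total fluorescence.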

[11] = tested on: cells; settings: ref [48]; cited from earlier work
[12] = 0.2 mg/mL peptide, 10 mM phosphate buffer

Chain of human ABCA1 (O95477 whole entry): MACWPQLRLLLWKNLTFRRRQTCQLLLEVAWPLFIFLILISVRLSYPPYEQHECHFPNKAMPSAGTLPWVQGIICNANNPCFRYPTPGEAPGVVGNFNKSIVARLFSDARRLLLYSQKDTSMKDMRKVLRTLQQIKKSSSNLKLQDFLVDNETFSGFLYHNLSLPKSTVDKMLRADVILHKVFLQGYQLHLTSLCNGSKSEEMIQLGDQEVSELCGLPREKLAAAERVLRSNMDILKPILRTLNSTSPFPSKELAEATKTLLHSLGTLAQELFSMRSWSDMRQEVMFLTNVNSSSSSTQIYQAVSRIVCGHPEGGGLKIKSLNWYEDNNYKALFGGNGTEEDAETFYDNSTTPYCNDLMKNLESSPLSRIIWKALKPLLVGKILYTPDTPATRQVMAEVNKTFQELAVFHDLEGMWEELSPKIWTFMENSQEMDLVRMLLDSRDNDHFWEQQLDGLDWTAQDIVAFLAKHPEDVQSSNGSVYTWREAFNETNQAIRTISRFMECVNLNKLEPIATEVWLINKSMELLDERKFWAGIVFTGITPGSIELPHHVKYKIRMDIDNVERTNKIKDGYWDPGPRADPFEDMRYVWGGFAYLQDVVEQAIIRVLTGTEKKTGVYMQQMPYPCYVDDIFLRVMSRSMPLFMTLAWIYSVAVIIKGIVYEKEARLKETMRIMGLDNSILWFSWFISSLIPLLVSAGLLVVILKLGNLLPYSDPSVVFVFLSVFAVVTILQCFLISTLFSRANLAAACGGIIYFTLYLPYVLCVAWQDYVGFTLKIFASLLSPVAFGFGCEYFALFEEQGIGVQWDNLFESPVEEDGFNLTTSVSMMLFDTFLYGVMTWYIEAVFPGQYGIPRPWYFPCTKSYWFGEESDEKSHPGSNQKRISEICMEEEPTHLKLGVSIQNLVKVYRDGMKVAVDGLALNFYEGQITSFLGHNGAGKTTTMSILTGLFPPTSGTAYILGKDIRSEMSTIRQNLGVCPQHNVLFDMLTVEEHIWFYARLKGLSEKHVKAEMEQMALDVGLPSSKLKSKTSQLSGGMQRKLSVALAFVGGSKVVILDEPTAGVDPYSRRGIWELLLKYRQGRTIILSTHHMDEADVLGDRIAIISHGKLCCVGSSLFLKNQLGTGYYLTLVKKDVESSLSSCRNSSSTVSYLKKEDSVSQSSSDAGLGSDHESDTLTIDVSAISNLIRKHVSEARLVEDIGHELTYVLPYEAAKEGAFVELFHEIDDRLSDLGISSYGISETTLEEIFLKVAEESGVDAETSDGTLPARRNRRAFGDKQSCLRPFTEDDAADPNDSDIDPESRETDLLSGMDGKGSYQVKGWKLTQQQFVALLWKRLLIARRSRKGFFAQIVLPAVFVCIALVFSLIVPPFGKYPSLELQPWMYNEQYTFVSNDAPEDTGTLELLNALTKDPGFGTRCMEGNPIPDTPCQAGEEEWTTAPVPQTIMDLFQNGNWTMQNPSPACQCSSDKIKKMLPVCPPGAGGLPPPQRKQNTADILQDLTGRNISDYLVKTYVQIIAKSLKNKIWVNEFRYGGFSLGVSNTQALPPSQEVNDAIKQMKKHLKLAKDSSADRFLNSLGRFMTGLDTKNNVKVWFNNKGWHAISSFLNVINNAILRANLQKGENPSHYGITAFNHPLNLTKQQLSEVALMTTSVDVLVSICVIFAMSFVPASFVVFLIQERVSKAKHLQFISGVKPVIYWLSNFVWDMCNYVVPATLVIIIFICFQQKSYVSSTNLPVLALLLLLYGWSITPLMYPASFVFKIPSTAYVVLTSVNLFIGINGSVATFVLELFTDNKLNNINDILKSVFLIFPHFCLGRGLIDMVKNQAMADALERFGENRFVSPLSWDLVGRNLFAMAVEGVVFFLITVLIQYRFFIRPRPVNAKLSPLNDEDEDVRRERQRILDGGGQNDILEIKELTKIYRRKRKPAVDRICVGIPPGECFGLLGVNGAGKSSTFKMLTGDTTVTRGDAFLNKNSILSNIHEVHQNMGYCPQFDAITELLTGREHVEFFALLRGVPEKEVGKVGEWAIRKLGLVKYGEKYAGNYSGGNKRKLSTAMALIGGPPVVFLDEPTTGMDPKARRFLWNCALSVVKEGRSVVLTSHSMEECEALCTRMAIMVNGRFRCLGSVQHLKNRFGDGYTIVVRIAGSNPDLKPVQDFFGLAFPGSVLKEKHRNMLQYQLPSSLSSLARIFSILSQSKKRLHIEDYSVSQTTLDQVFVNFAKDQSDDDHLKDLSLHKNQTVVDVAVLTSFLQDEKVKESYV

Substance: DWLKAFYDKVAEKLKEAFPDWAKAAYDKAAEKAKEAA [5A, reference compound]
solubilization / clearance of DMPC vesicles [1]: rapidly cleared the solution

helicity, with TFE [5, 12]: 38%
secondary structure by CD, aqueous solution ([5]; 10 mM phosphate buffer, no TFE): random coil structure
Substance: EKLKAKLKEGGEKLKAKLKE [FLANK]
cholesterol efflux, ABCA1 cells [2]: ineffective in promoting cholesterol efflux
oligomeric forms in aqueous solution [3]: only found as monomer and dimer in aqueous solution
binding to LDL by ITC [4]: did not appear to bind strongly to either lipoprotein
solubilization / clearance of DMPC vesicles [1]: did not solubilize DMPC vesicles
binding to HDL by ITC [6]: did not appear to bind strongly to either lipoprotein

helicity, with TFE [5, 12]: 40%
secondary structure by CD, aqueous solution ([5]; 10 mM phosphate buffer, no TFE): random coil structure
Substance: EKLKAKLKEGGGLSDEAVTSLLPQLIEVSSPGGEKLKAKLKE [B07]

helicity, with TFE [5, 12]: 60%
secondary structure by CD, aqueous solution ([5]; 10 mM phosphate buffer, no TFE): random coil structure
Substance: EKLKAKLKEGGKATLELSPWQMSALVQVHASQPSSFHDFPDLGGEKLKAKLKE [B61]

helicity, with TFE [5, 12]: 43%
secondary structure by CD, aqueous solution ([5]; 10 mM phosphate buffer, no TFE): random coil structure
Substance: EKLKAKLKEGGLNIKRGIISALLVPPETEEAGGEKLKAKLKE [B04]

total binding energy for LDL relative to HDL ([4]; ITC, isolated human LDL vs. HDL): 2.7 times
shape of ITC thermal energy curve ([4]; binding to lipoprotein particles): U-shaped curve
binding energy in buffer control ([4]; peptide in buffer control (no LDL)): lack of significant binding energy
helicity, with TFE [5, 12]: 59%
helicity, aqueous solution ([5]; 0.2 mg/mL peptide, 10 mM phosphate buffer, no TFE): 40.1%
helicity, with POPC vesicles ([5]; POPC vesicles added (also printed POPS)): 42.4%
secondary structure by CD, with POPC vesicles ([5]; POPC vesicles added): slight increase in helicity
concentration above which a small amount of red cell lysis occurs [9]: above 30 uM
percent of peptide bound to apoB containing lipoproteins [10]: 17%
Substance: EKLKAKLKEGGQELQRYLSLVGQVYSTLVTYISDWWTLGGEKLKAKLKE [B38]
cholesterol efflux, ABCA1 cells [2]: capable of ABCA1-dependent cholesterol efflux from cells; also recorded: promotes ABCA1 specific cholesterol efflux
oligomeric forms in aqueous solution [3]: presence of B38 oligomers in aqueous solution
visual evidence of cytotoxicity [7]: no visual evidence of cytotoxicity was observed
lipoprotein binding of synthesized HCD peptides ([4]; ITC, lipoprotein class not specified): showed significant lipoprotein binding capacity
binding to LDL by ITC [4]: high affinity binding to both isolated HDL and LDL; also recorded: only peptide with significant binding affinity for LDL
exchangeability between lipoproteins [8]: could exchange between lipoproteins; also recorded: exchangeable between lipoproteins
secondary structure by CD, aqueous solution ([5]; 10 mM phosphate buffer, no TFE): α-helical secondary structure; also recorded: formed an α-helix in aqueous buffer
solubilization / clearance of DMPC vesicles [1]: rapidly cleared the solution; also recorded: does not clear DMPC vesicles as rapidly
binding to HDL by ITC [6]: high affinity binding to both isolated HDL and LDL; also recorded: found to bind to high density lipoprotein (HDL) but with lower affinity than LDL

Substance: apoB: large amphipathic protein, structural scaffold of several classes of lipoproteins
cholesterol efflux from cells [11]: does not promote cholesterol efflux from cells
